Columns and labels:
HCT-116 = assay: Growth inhibition of human HCT116 cells after 48 hrs by sulforhodamine B assay; assay type: functional, cell-based; settings: HCT-116, 48 h
Summary of the method: (§1)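 Cells were grown in RPMI-1640 with 10% FBS, penicillin, streptomycin and amphotericin B at 37 °C in 5% CO2, then treated for 48 h in triplicate wells. They were fixed with cold 50% TCA for 1 h at 4 °C, stained with 0.4% SRB in 1% acetic acid for 10 min at RT, and dissolved in 10 mM Tris (pH 10.5) before reading A570. Percent inhibition was calculated against untreated cells after blank subtraction. IC50 is the concentration giving a 50% reduction in net protein increase, reported as mean ± SEM from ≥3 independent runs.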

SK-N-SH [1] = assay: Growth inhibition of human SK-N-SH cells after 48 hrs by sulforhodamine B assay; assay type: functional, cell-based; summary of the method: as §1
SK-BR-3 [2] = assay: Growth inhibition of human SK-BR-3 cells after 48 hrs by sulforhodamine B assay; assay type: functional, cell-based; settings: SK-BR-3, 48 h; summary of the method: as §1
DU-145 = assay: Growth inhibition of human DU145 cells after 48 hrs by sulforhodamine B assay; assay type: functional, cell-based; settings: DU-145, 48 h; summary of the method: as §1
A549 = assay: Growth inhibition of human A549 cells after 48 hrs by sulforhodamine B assay; assay type: functional, cell-based; settings: A549, 48 h; summary of the method: as §1
SK-BR-3 [3] = assay: Selectivity ratio of IC50 for human SK-BR-3 cells to IC50 for human A549 cells; assay type: functional
SK-BR-3 [4] = assay: Selectivity ratio of IC50 for human SK-BR-3 cells to IC50 for human HCT116 cells; assay type: functional
SK-N-SH [5] = assay: Selectivity ratio of IC50 for human SK-BR-3 cells to IC50 for human SK-N-SH cells; assay type: functional
SK-BR-3 [6] = assay: Selectivity ratio of IC50 for human SK-BR-3 cells to IC50 for human DU145 cells; assay type: functional
[7] = Growth inhibition of human MCF10A cells after 48 hrs by sulforhodamine B assay; assay type: cell-based; settings: MCF-10A; summary of the method: as §1
SK-BR-3 [8] = assay: Selectivity for human SK-BR-3 cells over human MCF10A cells
[9] = Cytotoxicity against human MCF10A cells at 0.1 uM after 72 hrs by MTT assay; assay type: cell-based; settings: mcf-10a
Summary of the method: (§2)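 Cells were plated in 96-well plates with medium and treated after 24 h with five test concentrations, each in triplicate, for 72 h. They were then washed with PBS, and fresh medium plus MTT (stock 3 mg/mL in PBS) was added for 4 h at 37 °C. Formazan was dissolved in DMSO for 30 min, absorbance was read, and the data were converted to % cell viability.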

[10] = Cytotoxicity against human MCF10A cells at 0.3 uM after 72 hrs by MTT assay; assay type: cell-based; settings: mcf-10a; summary of the method: as §2
[11] = Cytotoxicity against human MCF10A cells at 1 uM after 72 hrs by MTT assay; assay type: cell-based; settings: mcf-10a; summary of the method: as §2
[12] = Cytotoxicity against human MCF10A cells at 3 uM after 72 hrs by MTT assay; assay type: cell-based; settings: mcf-10a; summary of the method: as §2
[13] = Cytotoxicity against human MCF10A cells at 10 uM after 72 hrs by MTT assay; assay type: cell-based; settings: mcf-10a; summary of the method: as §2

Row | SMILES | IC50 (HCT-116) [µM] | IC50 (SK-N-SH [1]) [µM] | IC50 (SK-BR-3 [2]) [µM] | IC50 (DU-145) [µM] | IC50 (A549) [µM] | Selectivity ratio (SK-BR-3 [3]) | Selectivity ratio (SK-BR-3 [4]) | Selectivity ratio (SK-N-SH [5]) | Selectivity ratio (SK-BR-3 [6]) | IC50 [7] [µM] | Ratio (SK-BR-3 [8]) | Selectivity ratio (SK-BR-3 [8]) | Activity [9] | Activity [10] | Activity [11] | Activity [12] | Activity [13]
1 | COc1cc(OC)cc(N2NC3=CC[C@@H](OC)O[C@@]3(C)CC2=O)c1 | 24.3 | 23.7 | 5.7 | 22.2 | 6.15 | 5 | – | – | – | – | – | – | – | – | – | – | –
2 | COc1cc(OC)cc(N2NC3=CC[C@@H](OC)O[C@@]3(c3ccccc3)CC2=O)c1 | 18.1 | 19.5 | 1.2 | 18.3 | 17.2 | – | – | – | – | – | – | – | – | – | – | – | –
3 | CO[C@@H]1CC=C2NN(c3cc(F)cc(Cl)c3)C(=O)C[C@]2(c2ccccc2)O1 | 16.2 | 17.4 | 17.6 | 16.1 | 14.1 | – | – | – | – | – | – | – | – | – | – | – | –
4 | CO[C@@H]1CC=C2NN(c3ccc(C)cc3)C(=O)C[C@]2(c2ccccc2)O1 | 10.5 | 11.1 | 9.2 | 11.2 | 8.11 | – | – | – | – | – | – | – | – | – | – | – | –
5 | COc1ccc(N2NC3=CC[C@@H](OC)O[C@@]3(c3ccccc3)CC2=O)cc1 | 11.3 | 10.4 | 8.4 | 10.1 | 7.1 | – | – | – | – | – | – | – | – | – | – | – | –
6 | CO[C@@H]1CC=C2NN(c3cncnc3)C(=O)C[C@]2(c2ccccc2)O1 | 9.13 | 8.2 | 5.3 | 7.33 | 5.2 | – | – | – | – | – | – | – | – | – | – | – | –
7 | CO[C@@H]1CC=C2NN(c3cc4ccccc4[nH]3)C(=O)C[C@]2(c2ccccc2)O1 | 8.2 | 9.1 | 0.53 | 7.9 | 8.67 | 20 | 20 | 20 | 20 | > 38 | – | – | – | – | – | – | –
8 | CO[C@@H]1CC=C2NN(c3cc(Cl)cc(Cl)c3)C(=O)C[C@]2(c2ccncc2)O1 | 9.1 | 8.3 | 5.5 | 7.6 | 7.5 | – | – | – | – | – | – | – | – | – | – | – | –
9 | CO[C@@H]1CC=C2NN(c3ccc(C)cc3)C(=O)C[C@]2(c2ccncc2)O1 | 7.4 | 8.1 | 6.2 | 7.1 | 5.9 | – | – | – | – | – | – | – | – | – | – | – | –
10 | COc1cc(OC)cc(N2NC3=CC[C@@H](OC)O[C@@]3(c3ccncc3)CC2=O)c1 | 6.5 | 6.4 | 0.21 | 5.9 | 6.22 | 30 | 30 | 30 | 30 | > 51 | 290 | 290 | Non-toxic | Non-toxic | Non-toxic | Non-toxic | Non-toxic
11 | CO[C@@H]1CC=C2NN(c3cc4ccccc4[nH]3)C(=O)C[C@]2(c2ccncc2)O1 | 4.35 | 3.9 | 0.15 | 4.1 | 4.05 | 30 | 30 | 30 | 30 | > 55 | 290 | 290 | Non-toxic | Non-toxic | Non-toxic | Non-toxic | Non-toxic

Second part, led by results:

Row | IC50 (HCT-116) [µM] | IC50 (SK-N-SH [1]) [µM] | IC50 (SK-BR-3 [2]) [µM] | IC50 (DU-145) [µM] | IC50 (A549) [µM] | SMILES | Selectivity ratio (SK-BR-3 [3]) | Selectivity ratio (SK-BR-3 [4]) | Selectivity ratio (SK-N-SH [5]) | Selectivity ratio (SK-BR-3 [6]) | IC50 [7] [µM] | Ratio (SK-BR-3 [8]) | Selectivity ratio (SK-BR-3 [8]) | Activity [9] | Activity [10] | Activity [11] | Activity [12] | Activity [13]
12 | 35.7 | 31.7 | 28.7 | 24.2 | 25.5 | CO[C@@H]1CC=C2NN(c3ccc(Cl)cc3)C(=O)C[C@]2(C)O1 | – | – | – | – | – | – | – | – | – | – | – | –
13 | 28.7 | 25.3 | 29.7 | 23.2 | 21.5 | CO[C@@H]1CC=C2NN(c3ccc(C)cc3)C(=O)C[C@]2(C)O1 | – | – | – | – | – | – | – | – | – | – | – | –
14 | 18.3 | 19.5 | 4.1 | 14.4 | 3.92 | CO[C@@H]1CC=C2NN(c3cc4ccccc4[nH]3)C(=O)C[C@]2(C)O1 | 5 | – | – | – | – | – | – | – | – | – | – | –
15 | 19.4 | 20.2 | 18.8 | 21.3 | 17.5 | CO[C@@H]1CC=C2NN(c3cc(Cl)cc(Cl)c3)C(=O)C[C@]2(C)O1 | – | – | – | – | – | – | – | – | – | – | – | –
16 | 17.1 | 19 | 15.2 | 16.4 | 14.3 | CO[C@@H]1CC=C2NN(c3cccnc3)C(=O)C[C@]2(C)O1 | – | – | – | – | – | – | – | – | – | – | – | –
17 | 15.1 | 16.6 | 3.4 | 17.1 | 4.1 | CO[C@@H]1CC=C2NN(c3cncnc3)C(=O)C[C@]2(C)O1 | 5 | – | – | – | – | – | – | – | – | – | – | –

Source: ChEMBL document CHEMBL1629467, “Design and synthesis of novel tetrahydro-2H-Pyrano[3,2-c]pyridazin-3(6H)-one derivatives as potential anticancer agents” (Eur J Med Chem, 2010)
